Experiments:
[1] = species: Rattus norvegicus; assay: Inhibition of quipazine-induced head twitches in rats after 2 hrs of pretreatment; type: functional
Method in brief: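 Test drug was given sc or po to rats 2 or 24 h before quipazine (15 µmol/kg, sc). Head twitches were counted 30-40 min after quipazine, at least four animals per dose. Counts were expressed as percent of a quipazine-only control group.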

[2] = target: D(2) dopamine receptor (Rattus norvegicus, UniProt P61169); assay: Displacement of [3H]spiperone from dopamine D2 receptors in rat striatal membranes; type: cell membranes, Membrane
Method in brief: (§1)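 Radioligand displacement from rat brain membranes: 3H-ketanserin on cortical membranes (5-HT2), 3H-prazosin on whole brain membranes (alpha1), 3H-spiperone on striatal membranes (D2). Two full concentration-effect curves per compound, each with five test drug concentrations in triplicate spanning three decades. IC50 estimated from curves on a log-concentration scale. Outliers beyond 3 times the sd-ratio were discarded after extra determinations.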

[3] = target: Serotonin 2 (5-HT2) receptor (Rattus norvegicus, UniProt P30994+P08909+P14842); assay: Displacement of [3H]ketanserin from 5-hydroxytryptamine 2 receptor in rat cortical membranes; type: cell membranes, Membrane; method in brief: as §1
[4] = target: T1, Adrenergic receptor alpha-1 (Rattus norvegicus, UniProt P15823+P23944+P43140); assay: Displacement of [3H]prazosin from alpha-1 adrenoceptors in whole rat brain membranes; type: cell membranes; method in brief: as §1
T1 sequence (P15823 whole entry): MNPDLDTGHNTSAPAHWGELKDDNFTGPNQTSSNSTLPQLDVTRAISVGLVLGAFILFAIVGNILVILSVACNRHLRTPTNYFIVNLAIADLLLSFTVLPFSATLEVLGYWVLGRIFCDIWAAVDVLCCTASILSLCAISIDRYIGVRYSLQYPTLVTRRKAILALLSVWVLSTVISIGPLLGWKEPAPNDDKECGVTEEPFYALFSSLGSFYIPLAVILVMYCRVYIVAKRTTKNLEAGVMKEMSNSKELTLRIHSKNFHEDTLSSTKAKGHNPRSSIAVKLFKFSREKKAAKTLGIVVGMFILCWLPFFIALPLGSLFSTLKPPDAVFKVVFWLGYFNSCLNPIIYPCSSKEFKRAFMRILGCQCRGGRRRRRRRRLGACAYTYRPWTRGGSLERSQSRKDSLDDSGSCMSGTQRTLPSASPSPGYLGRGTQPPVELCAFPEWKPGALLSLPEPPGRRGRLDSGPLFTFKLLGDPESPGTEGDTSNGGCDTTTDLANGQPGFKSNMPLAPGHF
T1 sequence (P23944 whole entry): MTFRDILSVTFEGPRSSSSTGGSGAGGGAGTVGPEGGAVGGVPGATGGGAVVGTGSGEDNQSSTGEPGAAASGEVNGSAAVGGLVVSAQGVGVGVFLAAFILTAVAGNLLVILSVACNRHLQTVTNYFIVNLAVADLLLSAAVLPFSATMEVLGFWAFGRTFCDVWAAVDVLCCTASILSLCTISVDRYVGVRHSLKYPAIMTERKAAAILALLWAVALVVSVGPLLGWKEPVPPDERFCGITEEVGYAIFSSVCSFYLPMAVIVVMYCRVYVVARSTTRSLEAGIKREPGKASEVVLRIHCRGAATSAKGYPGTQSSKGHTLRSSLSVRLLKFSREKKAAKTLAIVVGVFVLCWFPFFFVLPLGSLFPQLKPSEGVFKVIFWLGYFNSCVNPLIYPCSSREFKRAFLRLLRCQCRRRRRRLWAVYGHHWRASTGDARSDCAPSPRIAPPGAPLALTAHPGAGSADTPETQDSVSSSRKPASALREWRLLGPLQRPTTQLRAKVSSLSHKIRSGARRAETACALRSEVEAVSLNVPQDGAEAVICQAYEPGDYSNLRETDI
T1 sequence (P43140 whole entry): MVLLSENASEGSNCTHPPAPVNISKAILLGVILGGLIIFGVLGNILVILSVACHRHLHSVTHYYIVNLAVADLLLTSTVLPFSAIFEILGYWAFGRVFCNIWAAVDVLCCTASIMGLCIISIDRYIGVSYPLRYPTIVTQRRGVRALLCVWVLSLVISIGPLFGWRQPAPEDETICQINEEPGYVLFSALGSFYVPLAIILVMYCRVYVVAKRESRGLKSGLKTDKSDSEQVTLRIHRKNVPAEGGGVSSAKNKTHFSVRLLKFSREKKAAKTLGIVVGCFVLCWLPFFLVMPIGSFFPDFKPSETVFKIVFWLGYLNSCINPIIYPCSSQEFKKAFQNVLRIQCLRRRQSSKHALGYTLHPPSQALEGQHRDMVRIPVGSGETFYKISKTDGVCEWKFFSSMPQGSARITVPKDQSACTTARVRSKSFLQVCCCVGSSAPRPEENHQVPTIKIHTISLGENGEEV

[5] = Rattus norvegicus, read-out: ED50

D(2) dopamine receptor, sequence (P61169 whole entry): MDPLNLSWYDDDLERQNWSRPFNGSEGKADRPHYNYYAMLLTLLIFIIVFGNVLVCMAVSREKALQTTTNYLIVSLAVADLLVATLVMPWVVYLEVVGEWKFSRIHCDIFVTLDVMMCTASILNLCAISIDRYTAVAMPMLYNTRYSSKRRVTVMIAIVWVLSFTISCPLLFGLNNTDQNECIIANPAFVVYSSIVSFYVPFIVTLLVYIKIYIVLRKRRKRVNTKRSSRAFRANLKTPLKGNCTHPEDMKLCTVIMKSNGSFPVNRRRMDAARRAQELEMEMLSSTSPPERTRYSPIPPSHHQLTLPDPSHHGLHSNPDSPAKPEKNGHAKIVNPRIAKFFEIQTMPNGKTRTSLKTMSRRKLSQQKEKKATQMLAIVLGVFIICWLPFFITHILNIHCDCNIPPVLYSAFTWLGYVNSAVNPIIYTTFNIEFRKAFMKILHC

Compound | ED50 [1, 5] [µmol/kg] | IC50 [2] [nM] | IC50 [3] [nM] | IC50 [4] [nM] | ED50 [1] [µM/kg]
O=C(O)/C=C\C(=O)O.O=C(O)/C=C\C(=O)O.O=C1NCCN1CCCN1CCN(C2CC(c3ccc(F)cc3)c3cc(Cl)ccc32)CC1 (stereo not drawn) | 0.91 | 160 | 10 | 73 | 
Cl.Cl.OCCN1CCN(C2CC(c3ccc(F)cc3)c3cc(Cl)ccc32)CC1 (single isomer, unassigned; (+)) |  | 6300 | 230 | 2500 | >2.8
CC(C)N1CCN(CCN2CCN(C3CC(c4ccccc4F)c4cc(Cl)ccc43)CC2)C1=O.O=C(O)/C=C\C(=O)O.O=C(O)/C=C\C(=O)O (stereo not drawn) | 2.1 |  | 3.5 | 670 | 
CC(C)N1CCN(CCN2CCN(C3CC(c4ccc(F)cc4)c4cc(Br)ccc43)CC2)C1=O.O=C(O)/C=C\C(=O)O.O=C(O)/C=C\C(=O)O (stereo not drawn) | 0.098 |  | 6.4 | 270 | 
O=C(O)/C=C\C(=O)O.O=C(O)/C=C\C(=O)O.O=C1NCCCN1CCN1CCN(C2CC(c3ccc(F)cc3)c3cc(Cl)ccc32)CC1 (stereo in doubt; (+)-41) |  | 1700 | 120 |  | 
Cl.Cl.OCCN1CCN(C2CC(c3ccc(F)cc3)c3cc(Cl)ccc32)CC1 (stereo in doubt; 10) |  |  | 25 | 230 | 0.23
Cl.Cl.OCCN1CCN(C2CC(c3ccc(F)cc3)c3cc(Cl)ccc32)CC1 (single isomer, unassigned; (-)) |  | 370 | 11 | 210 | 0.86
Cl.Cl.Fc1ccc(C2CC(N3CCN(CCN4CCCNC4=S)CC3)c3ccc(F)cc32)cc1 (racemic) |  | 2900 | 42 |  | 
CN1CCN(CCN2CCN(C3CC(c4ccc(F)cc4)c4cc(Cl)ccc43)CC2)C1=O.O=C(O)/C=C\C(=O)O (stereo not drawn) | 0.093 |  | 2.8 | 600 | 
Fc1ccc(C2CC(N3CCN(CCN4CCCN=C4S)CC3)c3ccc(Cl)cc32)cc1.O=C(O)/C=C\C(=O)O.O=C(O)/C=C\C(=O)O (stereo not drawn) | 0.048 | 93 | 1.5 | 170 | 
CSc1ccc2c(c1)C(c1ccc(F)cc1)CC2N1CCN(CCN2CCN(C(C)C)C2=O)CC1 (stereo not drawn) | > 3.4 |  | 4 | 250 | 
Cl.Cl.Fc1ccc(C2CC(N3CCN(CCN4CCCNC4=S)CC3)c3ccc(Cl)cc32)cc1 (stereo in doubt; (+)-39) |  | 490 | 21 | 350 | 
O=C(O)/C=C\C(=O)O.O=C(O)/C=C\C(=O)O.O=c1[nH]c2ccccc2c(=O)n1CCN1CCN(C2CC(c3ccc(F)cc3)c3cc(Cl)ccc32)CC1 (stereo not drawn) | > 3.3 | 93 | 3.8 | 78 | 
Cl.Cl.OCCN1CCN(C2CC(c3ccc(F)cc3)c3cc(F)ccc32)CC1 (stereo in doubt; (-)-13) |  | 22000 | 500 | 1100 | >2.8
CC(C)N1CCN(CCN2CCN(C3CC(c4ccc(F)cc4)c4cc(C(F)(F)F)ccc43)CC2)C1=O.O=C(O)/C=C\C(=O)O.O=C(O)/C=C\C(=O)O (stereo not drawn) | 0.13 |  | 3.7 | 370 | 
O=C(O)/C=C\C(=O)O.O=C(O)/C=C\C(=O)O.Oc1nc2ccccc2n1CCN1CCN(C2CC(c3ccc(F)cc3)c3cc(Cl)ccc32)CC1 (stereo not drawn) | 0.21 | 110 | 5.6 | 66 | 
Cc1ccc2c(c1)C(c1ccc(F)cc1)CC2N1CCN(CCO)CC1.O=C(O)/C=C\C(=O)O.O=C(O)/C=C\C(=O)O (stereo not drawn) | > 2.1 | 1100 | 12 | 270 | 

Compound | ED50 [1, 5] [µmol/kg] | IC50 [2] [nM] | IC50 [3] [nM] | IC50 [4] [nM] | ED50 [1] [µM/kg]
O=C(O)/C=C\C(=O)O.O=C(O)/C=C\C(=O)O.OCCN1CCN(C2CC(c3ccc(F)cc3)c3cc(C(F)(F)F)ccc32)CC1 (stereo not drawn) | 1 |  | 8.9 | 380 | 
O=C(O)/C=C\C(=O)O.O=C(O)/C=C\C(=O)O.O=C1N(CCN2CCN(C3CC(c4ccc(F)cc4)c4cc(Cl)ccc43)CC2)CCN1c1ccccc1 (stereo not drawn) | > 6.7 |  | 44 | 310 | 
Cl.Cl.O=C1OCCN1CCN1CCN(C2CC(c3ccc(F)cc3)c3cc(Cl)ccc32)CC1 (stereo not drawn) | 2 | 550 | 23 | 140 | 
O=C(O)/C=C\C(=O)O.O=C(O)/C=C\C(=O)O.OCCN1CCN(C2CC(c3ccc(F)cc3)c3cccc(Cl)c32)CC1 (stereo not drawn) | 1.3 | 46 | 15 | 38 | 
Cl.Cl.OCCN1CCN(C2CC(c3ccc(F)cc3)c3cc(F)ccc32)CC1 (single isomer, unassigned; (+)) |  | 330 | 12 | 72 | 0.33
CCN1CCN(CCN2CCN(C3CC(c4ccc(F)cc4)c4cc(Cl)ccc43)CC2)C1=O.O=C(O)/C=C\C(=O)O.O=C(O)/C=C\C(=O)O (stereo not drawn) | 0.042 |  | 2.6 | 240 | 
Cl.Cl.O=C1CCCN1CCN1CCN(C2CC(c3ccc(F)cc3)c3cc(Cl)ccc32)CC1 (stereo not drawn) | 2.7 | 500 | 10 | 370 | 
O=C1NCCN1CCN1CCN(C2CC(c3ccc(F)cc3)c3cc(Cl)ccc32)CC1 (stereo not drawn) | 0.34 |  | 2.9 | 200 | 
OCCN1CCN(C2CC(c3ccc(F)cc3)c3ccc(Cl)cc32)CC1 (stereo not drawn) | 0.039 | 20 | 2.6 | 26 | 
CC(C)N1CCN(CCN2CCN(C3CC(c4cccc(F)c4)c4cc(Cl)ccc43)CC2)C1=O.O=C(O)/C=C\C(=O)O (stereo not drawn) |  |  | 26 | 970 | 
CC(C)N1CCN(CCN2CCN(C3CC(c4ccccc4)c4cc(Cl)ccc43)CC2)C1=O.O=C(O)/C=C\C(=O)O.O=C(O)/C=C\C(=O)O (stereo not drawn) | 1 |  | 9.9 | 510 | 
Cc1ccc(C2CC(N3CCN(CCN4CCN(C(C)C)C4=O)CC3)c3ccc(Cl)cc32)cc1.O=C(O)/C=C\C(=O)O (stereo not drawn) | > 3.5 |  | 11 | 60 | 
O=C(O)/C=C\C(=O)O.O=C(O)/C=C\C(=O)O.O=C1N(CCO)CCN1CCN1CCN(C2CC(c3ccc(F)cc3)c3cc(Cl)ccc32)CC1 (stereo not drawn) | 1.1 |  | 6.1 | 710 | 
CC(C)N1CCN(CCN2CCN(C3CC(c4ccc(Cl)cc4)c4cc(Cl)ccc43)CC2)C1=O.O=C(O)/C=C\C(=O)O (stereo not drawn) | 2.9 |  | 15 | 180 | 
CC(C)N1CCN(CCN2CCN(C3CC(c4ccc(F)cc4)c4cc(Cl)ccc43)CC2)C1=O.O=C(O)/C=C\C(=O)O.O=C(O)/C=C\C(=O)O (stereo in doubt; 20) |  |  | 3.9 | 260 | 0.06
O=C(O)/C=C\C(=O)O.O=C(O)/C=C\C(=O)O.O=C1NCCCN1CCN1CCN(C2CC(c3ccc(F)cc3)c3cc(F)ccc32)CC1 (single isomer, unassigned; (-)) |  | 4000 | 57 |  | 

— ChEMBL document CHEMBL1126803, “Stereospecific and selective 5-HT2 antagonism in a series of 5-substituted trans-1-piperazino-3-phenylindans” (J Med Chem, 1993)
